{"data": "Measured values from different studies", "target": "Dual specificity mitogen-activated protein kinase kinase 1 (MAP2K1, Homo sapiens, UniProt Q02750)", "note": "Compare with care: the assays were run in different laboratories."}
{"Structure (SMILES)": "CN(C)c1nccc(-c2cnc3ncccn23)n1", "assay": "binding, competition with immobilised ligand", "setting": "1 µM", "remaining binding [%]": 81}
{"Structure (SMILES)": "Cc1nc(Nc2ncc(C(=O)Nc3c(C)cccc3Cl)s2)cc(N2CCN(CCO)CC2)n1", "assay": "cell-free assay, competition with immobilised ligand", "setting": "0.1 µM", "remaining binding [%]": 89}
{"Structure (SMILES)": "Cc1nc(Cc2cccc(C(F)(F)F)c2)sc1-c1ccc(C(N)=O)nc1", "assay": "cell-free assay, competition with immobilised ligand", "setting": "1 µM", "remaining binding [%]": 100}
{"Structure (SMILES)": "O=C(c1ccc(Nc2ncc(Cl)c(-c3ccc(Cl)s3)n2)cc1)N1CCC(N2CCCC2)CC1", "assay": "binding, competition with immobilised ligand", "setting": "1 µM", "remaining binding [%]": 18}
{"Structure (SMILES)": "c1cnn2ncc(-c3ccnc(N4CCC45COC5)n3)c2c1", "assay": "binding, competition with immobilised ligand", "setting": "1 µM", "remaining binding [%]": 69}
{"Structure (SMILES)": "FC(F)(F)Oc1cccc(-c2cnc3ccc(-c4ccncc4)nn23)c1", "assay": "cell-free assay, competition with immobilised ligand", "setting": "5 µM", "remaining binding [%]": 70}
{"Structure (SMILES)": "O=C(NCc1ncc(C(F)(F)F)cc1Cl)c1ccc2c(c1)C1(CCS(=O)(=O)CC1)[C@@H](C1CC1)N2S(=O)(=O)c1ccc(F)cc1", "assay": "cell-free assay, competition with immobilised ligand", "setting": "1 µM", "remaining binding [%]": 91}
{"Structure (SMILES)": "COc1cc2ncnc(Nc3ccc(F)c(Cl)c3)c2cc1OCCCN1CCOCC1", "assay": "cell-free assay, competition with immobilised ligand", "setting": "10 µM", "remaining binding [%]": 83}
{"Structure (SMILES)": "C[C@@H]1CN(c2ccc3ncc(-c4ccc5[nH]nc(C6CC6)c5c4)n3n2)C[C@H](C)O1", "assay": "binding, competition with immobilised ligand", "setting": "0.5 µM", "remaining binding [%]": 100}
{"Structure (SMILES)": "O=C(c1ccc(Nc2nccc(-c3cc4ccccc4s3)n2)cc1)N1CCC(N2CCCC2)CC1", "assay": "binding, competition with immobilised ligand", "setting": "1 µM", "remaining binding [%]": 54}
{"Structure (SMILES)": "Cc1noc([C@H]2C[C@@H](c3ccc(C(F)(F)F)cc3)CN(C(=O)N3CCS(=O)(=O)C3)C2)n1", "assay": "cell-free assay, competition with immobilised ligand", "setting": "1 µM", "remaining binding [%]": 100}
{"Structure (SMILES)": "C[C@@H](c1ccc(-n2cnc3c(N)ncnc32)cc1)N1CCc2nn(C)c(Cc3ccccc3)c2C1=O", "assay": "binding, competition with immobilised ligand", "setting": "0.1 µM", "remaining binding [%]": 89}
{"Structure (SMILES)": "Cc1ccc(NC(=O)c2ccc(CN3CCN(C)CC3)cc2)cc1Nc1nccc(-c2cccnc2)n1", "assay": "cell-free assay, competition with immobilised ligand", "setting": "10 µM", "remaining binding [%]": 94}
{"Structure (SMILES)": "N#CC1(c2ccccn2)CCN(Cc2cc(C(=O)N3CCCC3)c(=O)n3ccccc23)CC1", "assay": "cell-free assay, competition with immobilised ligand", "setting": "1 µM", "remaining binding [%]": 100}
{"Structure (SMILES)": "N[C@@H]1CCN(c2nccc(-c3cnn4ncccc34)n2)C1", "assay": "binding", "setting": "1 µM", "remaining binding [%]": 100}
{"Structure (SMILES)": "Cc1c(-c2ccccc2)oc2c(C(=O)OCCN3CCCCC3)cccc2c1=O", "assay": "cell-free assay, competition with immobilised ligand", "setting": "0.1 µM", "remaining binding [%]": 94}
{"Structure (SMILES)": "C[C@@H](c1cccc(C#N)c1)n1cc(Cl)cc(C(N)=O)c1=N", "assay": "cell-free assay, competition with immobilised ligand", "setting": "1 µM", "remaining binding [%]": 80}
{"Structure (SMILES)": "O=C(c1ccc(Nc2ncc(Cl)c(-c3cc4ccccc4s3)n2)cc1)N1CCC(N2CCCC2)CC1", "assay": "binding, competition with immobilised ligand", "setting": "1 µM", "remaining binding [%]": 21}
{"Structure (SMILES)": "Nc1ncc2c(n1)-c1c([nH]c3ccc(C#CC4CC4)cc13)CCCC2", "assay": "binding, competition with immobilised ligand", "setting": "1 µM", "remaining binding [%]": 100}
{"Structure (SMILES)": "COc1cnc(Nc2cccc(S(N)(=O)=O)c2)nc1N1CCN(c2ccccc2)C(=O)C1", "assay": "binding, competition with immobilised ligand", "setting": "1 µM", "remaining binding [%]": 91}
{"Structure (SMILES)": "C[C@H](c1ccc(F)cc1)N(Cc1cccc(C(=O)O)c1)C(=O)c1cnc2ccccc2c1", "assay": "cell-free assay, competition with immobilised ligand", "setting": "1 µM", "remaining binding [%]": 100}
{"Structure (SMILES)": "COC(=O)Nc1nc2cc(C(=O)c3ccccc3)ccc2[nH]1", "assay": "cell-free assay, competition with immobilised ligand", "setting": "0.1 µM", "remaining binding [%]": 100}
{"Structure (SMILES)": "N#Cc1ccccc1CSc1nnc2c(n1)[nH]c1ccccc12", "assay": "binding, competition with immobilised ligand", "setting": "10 µM", "remaining binding [%]": 95}
{"Structure (SMILES)": "CS(=O)(=O)CCNCc1ccc(-c2ccc3ncnc(Nc4ccc(OCc5cccc(F)c5)c(Cl)c4)c3c2)o1", "assay": "cell-free assay, competition with immobilised ligand", "setting": "0.1 µM", "remaining binding [%]": 95}
{"Structure (SMILES)": "C=CC(=O)N1CCC(C(=O)NCC(=O)N2CCN(c3nc(-c4cnc(N)nc4C(F)F)nc(N4CCOCC4)n3)CC2)CC1", "assay": "binding, competition with immobilised ligand", "setting": "1 µM", "remaining binding [%]": 69}
{"Structure (SMILES)": "CN1CC[C@H](c2c(O)cc(O)c3c(=O)cc(-c4ccccc4Cl)oc23)[C@H](O)C1", "assay": "cell-free assay, competition with immobilised ligand", "setting": "10 µM", "remaining binding [%]": 92}
{"Structure (SMILES)": "CC(=O)Nc1c(C(C)=O)c(=O)n(C)c2nc(-c3ccc(Cl)cc3Cl)c(-c3ccc(Cl)cc3)cc12", "assay": "cell-free assay, competition with immobilised ligand", "setting": "1 µM", "remaining binding [%]": 100}
{"Structure (SMILES)": "CNC(=O)c1cc(Oc2ccc(NC(=O)Nc3ccc(Cl)c(C(F)(F)F)c3)cc2)ccn1", "assay": "cell-free assay, competition with immobilised ligand", "setting": "0.1 µM", "remaining binding [%]": 100}
{"Structure (SMILES)": "CN(C)c1ncc(F)c(-c2cnn3ncccc23)n1", "assay": "binding, competition with immobilised ligand", "setting": "1 µM", "remaining binding [%]": 78}
{"Structure (SMILES)": "O=C1CCc2cc(Nc3cc(OC4CCOCC4)c([N+](=O)[O-])cc3Cl)ccc2N1", "assay": "cell-free assay, competition with immobilised ligand", "setting": "1 µM", "remaining binding [%]": 72}
{"Structure (SMILES)": "C[C@@H]1CCN(c2nccc(-c3cnn4ncccc34)n2)C1", "assay": "binding, competition with immobilised ligand", "setting": "1 µM", "remaining binding [%]": 75}
{"Structure (SMILES)": "O=C(NCC1CCOCC1)c1n[nH]cc1NC(=O)c1c(F)cccc1F", "assay": "binding, competition with immobilised ligand", "setting": "1 µM", "remaining binding [%]": 100}
